Reference: ChEMBL document CHEMBL1126616, “1,2-Cyclomethylenecarboxylic monoamide hydroxamic derivatives. A novel class of non-amino acid angiotensin converting enzyme inhibitors” (J Med Chem, 1993)

T1: Angiotensin-converting enzyme (Rattus norvegicus, UniProt P47820)
T1 sequence (P47820 whole entry): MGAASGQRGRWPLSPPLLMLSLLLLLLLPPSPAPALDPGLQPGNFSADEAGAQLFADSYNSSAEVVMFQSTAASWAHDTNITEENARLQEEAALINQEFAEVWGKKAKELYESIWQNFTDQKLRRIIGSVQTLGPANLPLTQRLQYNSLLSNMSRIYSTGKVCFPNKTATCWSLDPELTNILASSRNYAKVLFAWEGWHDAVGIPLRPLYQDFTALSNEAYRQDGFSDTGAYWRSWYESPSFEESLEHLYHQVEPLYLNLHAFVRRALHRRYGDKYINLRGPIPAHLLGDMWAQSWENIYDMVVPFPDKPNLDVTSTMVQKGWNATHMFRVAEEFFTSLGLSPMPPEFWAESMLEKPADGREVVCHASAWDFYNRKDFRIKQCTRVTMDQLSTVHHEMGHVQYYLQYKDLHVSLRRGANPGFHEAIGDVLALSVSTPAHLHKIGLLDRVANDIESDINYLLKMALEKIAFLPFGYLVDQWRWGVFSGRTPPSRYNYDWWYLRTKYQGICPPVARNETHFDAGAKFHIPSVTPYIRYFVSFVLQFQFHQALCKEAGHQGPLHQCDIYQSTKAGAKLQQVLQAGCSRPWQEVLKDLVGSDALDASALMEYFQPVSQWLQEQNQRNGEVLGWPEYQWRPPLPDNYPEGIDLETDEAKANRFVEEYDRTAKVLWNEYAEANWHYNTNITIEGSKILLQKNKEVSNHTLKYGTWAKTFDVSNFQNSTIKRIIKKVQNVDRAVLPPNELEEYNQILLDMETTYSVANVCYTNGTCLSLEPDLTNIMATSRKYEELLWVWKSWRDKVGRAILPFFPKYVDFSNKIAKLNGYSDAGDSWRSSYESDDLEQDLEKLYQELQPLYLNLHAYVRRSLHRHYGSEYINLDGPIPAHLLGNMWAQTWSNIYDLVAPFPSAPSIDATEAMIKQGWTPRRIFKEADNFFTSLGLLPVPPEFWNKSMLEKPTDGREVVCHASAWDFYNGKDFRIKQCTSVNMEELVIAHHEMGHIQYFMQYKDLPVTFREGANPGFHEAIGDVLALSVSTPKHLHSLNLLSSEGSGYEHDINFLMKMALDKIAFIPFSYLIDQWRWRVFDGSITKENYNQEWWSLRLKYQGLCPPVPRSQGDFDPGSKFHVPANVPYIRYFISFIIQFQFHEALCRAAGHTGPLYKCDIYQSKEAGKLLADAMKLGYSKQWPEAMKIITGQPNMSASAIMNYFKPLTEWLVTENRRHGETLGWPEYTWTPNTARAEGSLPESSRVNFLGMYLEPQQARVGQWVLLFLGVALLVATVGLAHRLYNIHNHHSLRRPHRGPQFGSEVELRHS

B1: Angiotensin-converting enzyme (Rattus norvegicus), P47820 (protein)
chain: MGAASGQRGRWPLSPPLLMLSLLLLLLLPPSPAPALDPGLQPGNFSADEAGAQLFADSYNSSAEVVMFQSTAASWAHDTNITEENARLQEEAALINQEFAEVWGKKAKELYESIWQNFTDQKLRRIIGSVQTLGPANLPLTQRLQYNSLLSNMSRIYSTGKVCFPNKTATCWSLDPELTNILASSRNYAKVLFAWEGWHDAVGIPLRPLYQDFTALSNEAYRQDGFSDTGAYWRSWYESPSFEESLEHLYHQVEPLYLNLHAFVRRALHRRYGDKYINLRGPIPAHLLGDMWAQSWENIYDMVVPFPDKPNLDVTSTMVQKGWNATHMFRVAEEFFTSLGLSPMPPEFWAESMLEKPADGREVVCHASAWDFYNRKDFRIKQCTRVTMDQLSTVHHEMGHVQYYLQYKDLHVSLRRGANPGFHEAIGDVLALSVSTPAHLHKIGLLDRVANDIESDINYLLKMALEKIAFLPFGYLVDQWRWGVFSGRTPPSRYNYDWWYLRTKYQGICPPVARNETHFDAGAKFHIPSVTPYIRYFVSFVLQFQFHQALCKEAGHQGPLHQCDIYQSTKAGAKLQQVLQAGCSRPWQEVLKDLVGSDALDASALMEYFQPVSQWLQEQNQRNGEVLGWPEYQWRPPLPDNYPEGIDLETDEAKANRFVEEYDRTAKVLWNEYAEANWHYNTNITIEGSKILLQKNKEVSNHTLKYGTWAKTFDVSNFQNSTIKRIIKKVQNVDRAVLPPNELEEYNQILLDMETTYSVANVCYTNGTCLSLEPDLTNIMATSRKYEELLWVWKSWRDKVGRAILPFFPKYVDFSNKIAKLNGYSDAGDSWRSSYESDDLEQDLEKLYQELQPLYLNLHAYVRRSLHRHYGSEYINLDGPIPAHLLGNMWAQTWSNIYDLVAPFPSAPSIDATEAMIKQGWTPRRIFKEADNFFTSLGLLPVPPEFWNKSMLEKPTDGREVVCHASAWDFYNGKDFRIKQCTSVNMEELVIAHHEMGHIQYFMQYKDLPVTFREGANPGFHEAIGDVLALSVSTPKHLHSLNLLSSEGSGYEHDINFLMKMALDKIAFIPFSYLIDQWRWRVFDGSITKENYNQEWWSLRLKYQGLCPPVPRSQGDFDPGSKFHVPANVPYIRYFISFIIQFQFHEALCRAAGHTGPLYKCDIYQSKEAGKLLADAMKLGYSKQWPEAMKIITGQPNMSASAIMNYFKPLTEWLVTENRRHGETLGWPEYTWTPNTARAEGSLPESSRVNFLGMYLEPQQARVGQWVLLFLGVALLVATVGLAHRLYNIHNHHSLRRPHRGPQFGSEVELRHS

Substrate: CN(CC(=O)NO)C(=O)C1CCCCC1C(=O)O
Experiment: Michaelis-Menten's constant for the hydrolysis of hippuryl-glycyl-glycine by rat serum ACE
Type: cell-free
Conditions: not given
Summary of the method: (§1)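 For rat serum ACE kinetics, the dependence of hippurylglycylglycine hydrolysis rate on substrate concentration was measured at increasing inhibitor concentrations. Apparent Km and Vmax were derived for each inhibitor level.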

In the case of B1, the Km is reported as 21 mM.

Species: Rattus norvegicus
Experiment: Maximum rate for the hydrolysis of hippuryl-glycyl-glycine by rat serum ACE
Type: ADME
Conditions: not given
Summary of the method: as §1

CN(CC(=O)NO)C(=O)C1CCCCC1C(=O)O (stereo in doubt; 21a) gave a Vmax of 1.31 uM min-1 ml-1.

Species: Rattus norvegicus
Experiment: Maximum rate for the hydrolysis of hippuryl-glycyl-glycine by rat serum ACE at the concentration of 3 nM
Type: ADME
Conditions: 0.003 µM
Summary of the method: as §1

CN(CC(=O)NO)C(=O)C1CCCCC1C(=O)O (stereo in doubt; 21a) showed a Vmax of 1.25 uM min-1 ml-1.

Species: Rattus norvegicus
Experiment: Maximum rate for the hydrolysis of hippuryl-glycyl-glycine by rat serum ACE at the concentration of 12 nM
Type: ADME
Conditions: 0.012 µM
Summary of the method: as §1

CN(CC(=O)NO)C(=O)C1CCCCC1C(=O)O (stereo in doubt; 21a) was tested, and the Vmax was 1.36 uM min-1 ml-1.

Substrate: CN(CC(=O)NO)C(=O)C1CCCCC1C(=O)O
Experiment: Michaelis-Menten's constant for the hydrolysis of hippuryl-glycyl-glycine by rat serum ACE at the concentration of 3 nM
Conditions: not given
Summary of the method: as §1

Work on B1 yielded a Km of 43 mM.

Species: Rattus norvegicus
Experiment: Maximum rate for the hydrolysis of hippuryl-glycyl-glycine by rat serum ACE at the concentration of 6 nM (mean +/- SEM)
Type: ADME
Conditions: 0.006 µM
Summary of the method: as §1

Work on CN(CC(=O)NO)C(=O)C1CCCCC1C(=O)O (stereo in doubt; 21a) yielded a Vmax of 1.16 uM min-1 ml-1.

Substrate: CN(CC(=O)NO)C(=O)C1CCCCC1C(=O)O
Experiment: Michaelis-Menten's constant for the hydrolysis of hippuryl-glycyl-glycine by rat serum ACE at the concentration of 12 nM
Type: cell-free
Conditions: not given
Summary of the method: as §1

For B1, the Km was 129 mM.

Substrate: CN(CC(=O)NO)C(=O)C1CCCCC1C(=O)O
Experiment: Michaelis-Menten's constant for the hydrolysis of hippuryl-glycyl-glycine by rat serum Angiotensin I Converting Enzyme at the concentration of 6 nM
Type: cell-free
Conditions: not given
Summary of the method: as §1

Molecule B1 has a Km of 62 mM.

Target: T1, Angiotensin-converting enzyme
Experiment: In vitro inhibitory activity against rat serum angiotensin I converting enzyme using hippuryl-glycyl-glycine as substrate
Type: cell-free
Conditions: not given

Compared with O=C(O)C1CCCCC1C(=O)CCS (stereo unspecified), O=C(O)C1CCCCC1C(=O)NCCS (stereo in doubt; 8b) is 7.1-fold higher in IC50: 1400 nM for the first, 10000 nM for the second. The first is the more potent here.

First: O=C(O)CNC(=O)C1CCCCC1C(=O)O (stereo unspecified)
Second: O=C(CNC(=O)C1CCCCC1C(=O)O)NO (cis isomer)
The IC50 of the first is higher: greater than 150000 nM for the first, 3000 nM for the second.

First: CCCN(CC(=O)O)C(=O)C1CCCCC1C(=O)O (stereo unspecified)
Second: CCN(CC(=O)O)C(=O)C1CCCCC1C(=O)O (stereo in doubt; 7d)
The IC50 of the first is higher: greater than 150000 nM for the first, 75000 nM for the second. The second is the more potent here.

CN(CC(=O)NOCc1ccccc1)C(=O)C1CCCC1C(=O)O (stereo unspecified) and CN(CC(=O)NOCc1ccccc1)C(=O)C1CCCCC1C(=O)O (cis isomer) cannot be ordered by IC50: greater than 150000 nM for the first, greater than 150000 nM for the second.

Compared with O=C(O)C1CCCC1C(=O)NCCS (stereo unspecified), O=C(O)C1CCCCC1C(=O)NCCS (trans isomer) is higher in IC50: 11000 nM for the first, greater than 150000 nM for the second. The first is the more potent here.

Compared with O=C(O)CCC(=O)N1CCCC1C(=O)O (stereo unspecified), CC(CC(=O)NO)C(=O)N1CCC[C@H]1C(=O)O (stereo partly specified) is 1000-fold lower in IC50: 624000 nM for the first, 600 nM for the second.

First: CN(CC(=O)NO)C(=O)C1CCCC1C(=O)O (stereo unspecified)
Second: CN(CC(=O)NO)C(=O)C1CCCCC1C(=O)O (cis isomer)
The IC50 of the first is 120-fold higher: 1400 nM for the first, 12 nM for the second. The second is the more potent here.

Going from CN(CC(=O)O)C(=O)C1CCCCC1C(=O)O (cis isomer) to CN(CC(=O)NO)C(=O)C1CCCCC1C(=O)O (stereo in doubt; 16a), the IC50 falls from greater than 150000 nM to 23500 nM. The second is the more potent here.

Going from CCCN(CC(=O)NO)C(=O)C1CCCCC1C(=O)O (cis isomer) to CCN(CC(=O)NO)C(=O)C1CCCCC1C(=O)O (cis isomer), the IC50 falls from 400 nM to 57 nM (7-fold). The second is the more potent here.

O=C(CNC(=O)C1CCCCC1C(=O)O)NOCc1ccccc1 (cis isomer) and CN(CC(=O)NOCc1ccccc1)C(=O)C1CCCCC1C(=O)O (stereo in doubt; 9e) cannot be ordered by IC50: greater than 150000 nM for the first, greater than 150000 nM for the second.

CCN(CC(=O)NOCc1ccccc1)C(=O)C1CCCCC1C(=O)O (cis isomer) and O=C(CNC(=O)C1CCCCC1C(=O)O)NOCc1ccccc1 (stereo in doubt; 9b) cannot be ordered by IC50: greater than 150000 nM for the first, greater than 150000 nM for the second.

Going from CCN(CC(=O)O)C(=O)C1CCCC1C(=O)O (cis isomer) to CCN(CC(=O)O)C(=O)C1CCCCC1C(=O)O (stereo in doubt; 7e), the IC50 falls from greater than 150000 nM to 97000 nM.

Compared with CCN(CC(=O)NO)C(=O)C1CCCCC1C(=O)O (stereo in doubt; 10g), CCCN(CC(=O)NO)C(=O)C1CCCCC1C(=O)O (trans isomer) is 8.3-fold higher in IC50: 18 nM for the first, 150 nM for the second. The first is the more potent here.

Compared with CN(CC(=O)NO)C(=O)C1CCCCC1C(=O)O (stereo in doubt; 16b), CCN(CC(=O)NO)C(=O)C1CCCCC1C(=O)O (stereo in doubt; 16c) is 120-fold higher in IC50: 24 nM for the first, 2900 nM for the second.

First: CN(CC(=O)NO)C(=O)C1CCCCC1C(=O)O (stereo in doubt; 21a)
Second: CCN(CC(=O)NO)C(=O)C1CCCCC1C(=O)O (stereo in doubt; 21c)
The IC50 of the first is 4-fold lower: 7 nM for the first, 28 nM for the second.

First: CN(CC(=O)NO)C(=O)C1CCCCC1C(=O)O (stereo in doubt; 21b)
Second: CCN(CC(=O)NO)C(=O)C1CCCCC1C(=O)O (stereo in doubt; 21d)
The IC50 of the first is 1.6-fold lower: 1800 nM for the first, 2900 nM for the second.

O=C(O)C1CCCCC1C(=O)CCS (trans isomer) and O=C(CNC(=O)C1CCCCC1C(=O)O)NO (trans isomer) are within 1.5-fold of each other in IC50: 1700 nM for the first, 1500 nM for the second.

Compared with CCN(CC(=O)NOCc1ccccc1)C(=O)C1CCCCC1C(=O)O (trans isomer), CCN(CC(=O)NO)C(=O)C1CCCCC1C(=O)O (trans isomer) is lower in IC50: greater than 150000 nM for the first, 14 nM for the second.

Compared with CC(C)N(CC(=O)NO)C(=O)C1CCCCC1C(=O)O (trans isomer), CN(CC(=O)NO)C(=O)C1CCCCC1C(=O)O (trans isomer) is 11-fold lower in IC50: 500 nM for the first, 45 nM for the second. The second is the more potent here.
